Source: ChEMBL document CHEMBL1275559, “Complex ciprofloxacin resistome revealed by screening a Pseudomonas aeruginosa mutant library for altered susceptibility” (2008)
Calls of active or inactive are those of the source.

What was measured:
[1] = system: Pseudomonas aeruginosa; assay: Upregulation of putative phage tail protein in Pseudomonas aeruginosa PA0619 at MIC; type: functional, organism-based
[2] = system: Pseudomonas aeruginosa; assay: Upregulation of putative tail fiber protein in Pseudomonas aeruginosa PA0620 at 0.3 times MIC; type: functional, organism-based
[3] = system: Pseudomonas aeruginosa; assay: Upregulation of putative tail fiber protein in Pseudomonas aeruginosa PA0620 at MIC; type: functional, organism-based
[4] = system: Pseudomonas aeruginosa; assay: Upregulation of putative phage tail tube protein in Pseudomonas aeruginosa PA0623 at 0.3 times MIC; type: functional, organism-based
[5] = system: Pseudomonas aeruginosa; assay: Upregulation of putative tail fiber assembly protein in Pseudomonas aeruginosa PA0621 at 0.3 times MIC; type: functional, organism-based
[6] = system: Pseudomonas aeruginosa; assay: Upregulation of putative tail fiber assembly protein in Pseudomonas aeruginosa PA0621 at MIC; type: functional, organism-based
[7] = system: Pseudomonas aeruginosa; assay: Upregulation of putative phage tail sheath protein in Pseudomonas aeruginosa PA0622 at 0.3 times MIC after 48 hrs; type: functional, organism-based
[8] = system: Pseudomonas aeruginosa; assay: Upregulation of putative phage tail sheath protein in Pseudomonas aeruginosa PA0622 at MIC after 48 hrs; type: functional, organism-based
[9] = system: Pseudomonas aeruginosa; assay: Upregulation of putative phage tail tube protein in Pseudomonas aeruginosa PA0623 at MIC; type: functional, organism-based
[10] = system: Pseudomonas aeruginosa; assay: Upregulation of conserved hypothetical protein in Pseudomonas aeruginosa PA0624 at 0.3 times MIC; type: functional, organism-based
In short: (§1)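 P. aeruginosa cells were treated with ciprofloxacin at 0.3× MIC or 1× MIC. Gene expression trend was scored relative to untreated cells.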

[11] = system: Pseudomonas aeruginosa; assay: Upregulation of putative tail formation protein in Pseudomonas aeruginosa PA0626 at 0.3 times MIC; type: functional, organism-based
[12] = system: Pseudomonas aeruginosa; assay: Upregulation of hypothetical protein in Pseudomonas aeruginosa PA0630 at 0.3 times MIC; type: functional, organism-based; in short: as §1
[13] = system: Pseudomonas aeruginosa; assay: Upregulation of hypothetical protein in Pseudomonas aeruginosa PA0630 at MIC; type: functional, organism-based; in short: as §1
[14] = system: Pseudomonas aeruginosa; assay: Upregulation of putative major tail protein V in Pseudomonas aeruginosa PA0633 at MIC; type: functional, organism-based; in short: as §1
[15] = system: Pseudomonas aeruginosa; assay: Upregulation of hypothetical protein in Pseudomonas aeruginosa PA0634 at 0.3 times MIC; type: functional, organism-based; in short: as §1
[16] = system: Pseudomonas aeruginosa; assay: Upregulation of hypothetical protein in Pseudomonas aeruginosa PA0634 at MIC; type: functional, organism-based; in short: as §1
[17] = system: Pseudomonas aeruginosa; assay: Upregulation of putative phage tail assembly protein in Pseudomonas aeruginosa PA0640 at 0.3 times MIC; type: functional, organism-based; in short: as §1
[18] = system: Pseudomonas aeruginosa; assay: Upregulation of putative phage tail assembly protein in Pseudomonas aeruginosa PA0640 at MIC; type: functional, organism-based; in short: as §1
[19] = system: Pseudomonas aeruginosa; assay: Upregulation of putative phage-related protein, tail component in Pseudomonas aeruginosa PA0641 at 0.3 times MIC; type: functional, organism-based
[20] = system: Pseudomonas aeruginosa; assay: Upregulation of putative phage-related protein, tail component in Pseudomonas aeruginosa PA0641 at MIC; type: functional, organism-based
[21] = system: Pseudomonas aeruginosa; assay: Upregulation of conserved hypothetical protein in Pseudomonas aeruginosa PA0647 at 0.3 times MIC; type: functional, organism-based; in short: as §1
[22] = system: Pseudomonas aeruginosa; assay: Upregulation of conserved hypothetical protein in Pseudomonas aeruginosa PA0647 at MIC; type: functional, organism-based; in short: as §1
[23] = system: Pseudomonas aeruginosa; assay: Upregulation of hypothetical protein in Pseudomonas aeruginosa PA0736-PA0737 at 0.3 times MIC; type: functional, organism-based; in short: as §1
[24] = system: Pseudomonas aeruginosa; assay: Upregulation of hypothetical protein in Pseudomonas aeruginosa PA0736-PA0737 at MIC; type: functional, organism-based; in short: as §1
[25] = system: Pseudomonas aeruginosa; assay: Upregulation of conserved hypothetical protein in Pseudomonas aeruginosa PA1433 at MIC after 48 hrs; type: functional, organism-based
[26] = system: Pseudomonas aeruginosa; assay: Upregulation of putative permease of ABC transporter in Pseudomonas aeruginosa PA2060 at 0.3 times MIC after 48 hrs; type: functional, organism-based
[27] = system: Pseudomonas aeruginosa; assay: Downregulation of hypothetical protein in Pseudomonas aeruginosa PA3276 at 0.3 times MIC after 48 hrs; type: functional, organism-based
[28] = system: Pseudomonas aeruginosa; assay: Upregulation of conserved hypothetical protein in Pseudomonas aeruginosa PA3784 at MIC after 48 hrs; type: functional, organism-based
[29] = system: Pseudomonas aeruginosa; assay: Upregulation of possible nuclease or phosphatase in Pseudomonas aeruginosa PA3958 at 0.3 times MIC after 48 hrs; type: functional, organism-based
[30] = system: Pseudomonas aeruginosa; assay: Upregulation of possible nuclease or phosphatase in Pseudomonas aeruginosa PA3958 at MIC after 48 hrs; type: functional, organism-based
[31] = system: Pseudomonas aeruginosa; assay: Upregulation of hypothetical protein in Pseudomonas aeruginosa PA0338 at MIC; type: functional, organism-based; in short: as §1
[32] = system: Pseudomonas aeruginosa; assay: Upregulation of putative tail length determination protein in Pseudomonas aeruginosa PA0636 at 0.3 times MIC; type: functional, organism-based
[33] = system: Pseudomonas aeruginosa; assay: Upregulation of putative tail length determination protein in Pseudomonas aeruginosa PA0636 at MIC; type: functional, organism-based
[34] = system: Pseudomonas aeruginosa; assay: Upregulation of putative minor tail protein L in Pseudomonas aeruginosa PA0638 at MIC; type: functional, organism-based; in short: as §1
[35] = system: Pseudomonas aeruginosa; assay: Upregulation of putative major tail protein V in Pseudomonas aeruginosa PA0633 at 0.3 times MIC; type: functional, organism-based; in short: as §1
[36] = system: Pseudomonas aeruginosa; assay: Upregulation of putative tail formation protein in Pseudomonas aeruginosa PA0626 at MIC; type: functional, organism-based
[37] = system: Pseudomonas aeruginosa; assay: Upregulation of conserved hypothetical protein in Pseudomonas aeruginosa PA0624 at MIC; type: functional, organism-based; in short: as §1
[38] = system: Pseudomonas aeruginosa; assay: Upregulation of conserved hypothetical protein in Pseudomonas aeruginosa PA0613 at MIC after 48 hrs; type: functional, organism-based
[39] = system: Pseudomonas aeruginosa; assay: Upregulation of ygdP gene in Pseudomonas aeruginosa PA0336 at 0.3 times MIC relative to untreated control; type: functional, organism-based
[40] = system: Pseudomonas aeruginosa; assay: Upregulation of ygdP gene in Pseudomonas aeruginosa PA0336 at 1 times MIC relative to untreated control; type: functional, organism-based
[41] = system: Pseudomonas aeruginosa; assay: Upregulation of mexB gene in Pseudomonas aeruginosa PA0426 at 0.3 times MIC relative to untreated control; type: functional, organism-based; in short: as §1
[42] = system: Pseudomonas aeruginosa; assay: Upregulation of oprM gene in Pseudomonas aeruginosa PA0427 at 1 times MIC relative to untreated control; type: functional, organism-based; in short: as §1
[43] = system: Pseudomonas aeruginosa; assay: Downregulation of oprF gene in Pseudomonas aeruginosa PA1777 at 1 times MIC relative to untreated control; type: functional, organism-based; in short: as §1
[44] = system: Pseudomonas aeruginosa; assay: Downregulation of tig gene in Pseudomonas aeruginosa PA1800 at 1 times MIC relative to untreated control; type: functional, organism-based; in short: as §1
[45] = system: Pseudomonas aeruginosa; assay: Downregulation of betT1 gene in Pseudomonas aeruginosa PA5375 at 0.3 times MIC relative to untreated control; type: functional, organism-based; in short: as §1
[46] = system: Pseudomonas aeruginosa; assay: Upregulation of nuoN gene in Pseudomonas aeruginosa PA2649 at 0.3 times MIC; type: functional, organism-based; in short: as §1
[47] = system: Pseudomonas aeruginosa; assay: Upregulation of hitB gene in Pseudomonas aeruginosa PA4688 at 0.3 times MIC; type: functional, organism-based; in short: as §1
[48] = system: Pseudomonas aeruginosa; assay: Upregulation of hitB gene in Pseudomonas aeruginosa PA4688 at MIC; type: functional, organism-based; in short: as §1
[49] = system: Pseudomonas aeruginosa; assay: Upregulation of mutL gene in Pseudomonas aeruginosa PA4946 at MIC; type: functional, organism-based; in short: as §1
[50] = system: Pseudomonas aeruginosa; assay: Downregulation of nuoG gene in Pseudomonas aeruginosa PA2642 at MIC; type: functional, organism-based; in short: as §1
[51] = system: Pseudomonas aeruginosa; assay: Downregulation of adhA gene in Pseudomonas aeruginosa PA5427 at MIC; type: functional, organism-based; in short: as §1
[52] = system: Pseudomonas aeruginosa; assay: Upregulation of atpB gene in Pseudomonas aeruginosa PA5560 at MIC; type: functional, organism-based; in short: as §1
[53] = system: Pseudomonas aeruginosa; assay: Upregulation of gidA gene in Pseudomonas aeruginosa PA5565 at MIC; type: functional, organism-based; in short: as §1
[54] = system: Pseudomonas aeruginosa; assay: Upregulation of hypothetical protein in Pseudomonas aeruginosa PA0338 at 0.3 times MIC; type: functional, organism-based; in short: as §1
[55] = system: Pseudomonas aeruginosa; assay: Upregulation of putative sensor/response regulator hybrid in Pseudomonas aeruginosa PA1611 at 0.3 times MIC; type: functional, organism-based
[56] = system: Pseudomonas aeruginosa; assay: Upregulation of hypothetical protein in Pseudomonas aeruginosa PA4459 at MIC; type: functional, organism-based; in short: as §1
[57] = system: Pseudomonas aeruginosa; assay: Upregulation of hypothetical protein in Pseudomonas aeruginosa PA4685 at 0.3 times MIC; type: functional, organism-based; in short: as §1
[58] = system: Pseudomonas aeruginosa; assay: Upregulation of conserved hypothetical protein in Pseudomonas aeruginosa PA0613 at 0.3 times MIC after 48 hrs; type: functional, organism-based
[59] = system: Pseudomonas aeruginosa; assay: Upregulation of conserved hypothetical protein in Pseudomonas aeruginosa PA0615 at 0.3 times MIC; type: functional, organism-based; in short: as §1
[60] = system: Pseudomonas aeruginosa; assay: Upregulation of hypothetical protein in Pseudomonas aeruginosa PA0616 at 0.3 times MIC; type: functional, organism-based; in short: as §1
[61] = system: Pseudomonas aeruginosa; assay: Upregulation of conserved hypothetical protein in Pseudomonas aeruginosa PA0615 at MIC; type: functional, organism-based; in short: as §1
[62] = system: Pseudomonas aeruginosa; assay: Upregulation of hypothetical protein in Pseudomonas aeruginosa PA0616 at MIC; type: functional, organism-based; in short: as §1
[63] = system: Pseudomonas aeruginosa; assay: Upregulation of putative base plate assembly protein W in Pseudomonas aeruginosa PA0617 at 0.3 times MIC; type: functional, organism-based; in short: as §1
[64] = system: Pseudomonas aeruginosa; assay: Upregulation of putative base plate assembly protein W in Pseudomonas aeruginosa PA0617 at MIC; type: functional, organism-based; in short: as §1
[65] = system: Pseudomonas aeruginosa; assay: Upregulation of putative phage base plate assembly protein in Pseudomonas aeruginosa PA0618 at 0.3 times MIC; type: functional, organism-based; in short: as §1
[66] = system: Pseudomonas aeruginosa; assay: Upregulation of putative phage base plate assembly protein in Pseudomonas aeruginosa PA0618 at MIC; type: functional, organism-based; in short: as §1
[67] = system: Pseudomonas aeruginosa; assay: Upregulation of putative phage tail protein in Pseudomonas aeruginosa PA0619 at 0.3 times MIC; type: functional, organism-based; in short: as §1
[68] = system: Pseudomonas aeruginosa; assay: Downregulation of betT1 gene in Pseudomonas aeruginosa PA5375 at 0.3 times MIC relative to untreated control

Measured: Activity

O=C(O)c1cn(C2CC2)c2cc(N3CCNCC3)c(F)cc2c1=O
active: all assays above
